From ChEMBL document CHEMBL4513216, “Probing the Open Global Health Chemical Diversity Library for Multistage-Active Starting Points for Next-Generation Antimalarials” (ACS Infect Dis, 2020)

Assay: Toxicity liver stage against HepG2, at 10uM
Type: cell-based
Set-up: test concentration 10 uM, cell line HepG2-A16-CD81EGFP
Settings: human, HepG2-A16-CD81EGFP cells; read-out: INHIBITION
Outline: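 Uninfected HepG2-A16-CD81EGFP cells, 3 × 10^3 per well, 1536-well, plated on prespotted compound at 10 μM final, parasite-free screening media added to match infected plates; puromycin 10 μM positive, DMSO 0.5% negative; run in parallel with 48 h PbLuc assay at 37 °C, 5% CO2; viability by CellTiter-Glo luminescence, normalized to controls.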

SMILES | cytotoxicity at 10 µM
CCN(CC)CCNC(=O)c1ccc(-n2ccc3ccccc32)s1 | 8.01%
Cc1cc2c(N)nc(=O)n(CC(=O)Nc3cccc(Cl)c3)c2s1 | -3.14%
COc1cccc(C(=O)NCC(c2cccn2C)N2CCCC2)c1OC (stereo unspecified) | -2.4%
O=C1NC(c2ccccc2)=N[C@@]12CC[C@@H]1CN(S(=O)(=O)C3CC3)C[C@@H]12 | 9.91%
CN(C)c1nc2n(c(=O)n1)CCN2C(=O)Nc1cccc(Cl)c1 | 8.19%
CCN1CCN(C(=O)c2cc(NC(=O)c3ccccc3)n(C)n2)CC1 | 8.91%
Cn1nc(C(=O)NC2CC2)cc1NC(=O)C1CC1 | -4.02%
CCn1nc(C)c(C(=O)NCc2csc(C3CC3)n2)c1C | 20.5%
Cn1nccc1CN1CCOC(c2cccc(Nc3ccccn3)n2)C1 (stereo unspecified) | 23.9%
Cc1cc(-c2cnc(N3CCC(C(N)=O)CC3)nc2C(C)C)on1 | 72.2%
Nc1nccnc1CC1CCCN(Cc2ccnc3ccccc23)C1 (stereo unspecified) | 24.7%
Cc1cccnc1CN1CC[C@H](Oc2cccc(F)c2)[C@@](C)(O)C1 | -5.77%
Cc1csc(C(=O)N2CCC(O)(CN3CCc4ccccc4C3)C2)c1 (stereo unspecified) | -1.22%
COc1cccc(-c2noc(C3CCN(Cc4ccncc4)C3)n2)c1 (stereo unspecified) | 25.9%
CN1CCCC1c1cccc(Cc2ccccc2F)n1 (stereo unspecified) | 7.31%
O=C(CCC1CCCC1)NCc1nnc2ccccn12 | 2.52%
Cc1ncc(CN2CCC(c3ccnn3C)CC2)n1-c1ccccc1 | 19.1%
CC(C)(C)CC1CCCN1Cc1nc(-c2ccco2)no1 (stereo unspecified) | 4.11%
COC(=O)CN(C(=O)C(C)c1c(F)cccc1F)c1cccc(C)n1 (stereo unspecified) | -2.8%
COC(=O)C(CNC(=O)Nc1nncs1)Cc1cccc(C)c1 (stereo unspecified) | 6.53%
Cc1nc(CNC2CCc3nc(C(C)C)nn3C2)oc1C (stereo unspecified) | -4.1%

SMILES | cytotoxicity at 10 µM
CCc1nsc(N2CCN(CC(=O)NCc3cccnc3)CC2)n1 | -4.52%
COc1cccc(C(=O)NCc2ccccc2S(=O)(=O)N(C)CCO)c1 | -4.73%
CCc1ccc(C2COCCN2C(=O)Nc2ccc(C(N)=O)c(Cl)c2)o1 (stereo unspecified) | 2.42%
Cc1cc(C)n(CC2CCCCN2CC(=O)Nc2nccs2)n1 (stereo unspecified) | 10.1%
CCn1ccnc1CN1CCN(c2nc(C)cc(OC)n2)CC1 | -5.48%
CC(C)c1nc(CNC2CCCN(c3cccnn3)C2)no1 (stereo unspecified) | 7.68%
Cc1cc(C)n(C2CN(CC(=O)N(C)Cc3ccsc3)C2)n1 | -0.912%
COc1ccccc1NC(=O)N(CCO)Cc1ccsc1 | -1.05%
CC(C)(C)c1cnc(CN(Cc2cccnc2)CC2CCCO2)o1 (stereo unspecified) | 5.82%
CC(C)c1ccc(C(N)c2cccs2)cc1 (stereo unspecified) | 15.4%
Cc1nn(CCC#N)c(C)c1CCC(=O)N(C)Cc1ccc(F)cc1F | -1.31%
Cc1n[nH]cc1CNC1CCN(c2cccc(C(F)(F)F)c2)CC1 | -64.8%
CC(c1ccccc1)N(C)C(=O)CN1CCCc2cc(F)cc(F)c21 (stereo unspecified) | 27.3%
CC(C)n1cnnc1C1CCCN(S(=O)(=O)CC2CCCC2)C1 (stereo unspecified) | -11.7%
CC(C)CC(NC(=O)CSc1ccc(F)c(Cl)c1)C(=O)O (stereo unspecified) | -46%
CN1CCCc2ccc(S(=O)(=O)NC(=O)C3CC=CC3)cc21 | 2.84%
CNC(=O)c1[nH]nc2ccc(I)cc12 | -61.9%
CN(C)c1ncc(CNC(=O)Nc2ccc(C(F)(F)F)cc2)n1C | -49.9%
CC(C)(C)C(=O)c1ccsc1NC(=O)CCNC(=O)c1ccco1 | -52.7%
Cc1cccc(CN2CCC3(CC(C(=O)NCC(C)C)=NO3)C2)c1 (stereo unspecified) | 4.66%
c1ccc(CCN2C[C@@H]3OCCN(c4ncccn4)[C@@H]3C2)cc1 | -74.1%

SMILES | cytotoxicity at 10 µM
COCCC(=O)N1CCc2nc(N3CCOCC3)nc(NC(C)C)c2C1 | -108%
COc1cc(N2C[C@H]3CCC[C@@H](CN4CCCC4)[C@H]3C2)ncn1 | -79%
Cn1cc(CNCC2(N3CCCCC3)Cc3ccccc3C2)cn1 | -3.07%
Cc1cc2c(N3CCC(N(C)Cc4cnn(C)c4)CC3)ncnc2s1 | -1.13%
Cc1ccc2nc(C)cc(C(=O)N3C[C@H]4CCC[C@@]4(CO)C3)c2c1 | 2.53%
CCC(CO)N(Cc1ccccn1)Cc1c[nH]nc1-c1ccc(F)cc1 (stereo unspecified) | -1.83%
CCCn1ncc(-c2ccnc(NC3CCCc4ccccc43)n2)c1C (stereo unspecified) | 20.6%
c1cc(-c2cscn2)cc(N2CCC(NCCc3cccs3)CC2)c1 | 8.65%
Cc1nc[nH]c1CN1CCCC12CCN(c1nc3ccccc3s1)CC2 | -0.369%
CCCNCc1ccc(-c2ccnc3[nH]ccc23)cc1 | 66%
COc1ccc(C(=O)NC2CC2)c(OC2CCN(C(C)CO)CC2)c1 (stereo unspecified) | -7.71%
CCn1cc(-c2cc(-c3cc(CN(C)C)cs3)nc(N)c2C#N)c(C)n1 | 0.184%
CCC(C)CN1CCC(n2cc(C3CCCCC3)nn2)CC1 (stereo unspecified) | -2.9%
CCCN1CCC(Nc2cc(-c3ccccc3)ccc2OC)CC1 | 0.906%
CC(=O)c1ccc(N2CCCC(CO)(Cc3ccccc3C)C2)nc1 (stereo unspecified) | 10.1%
CNC(=O)CCC(=O)N1CCOC(c2ccc3cc(OC)ccc3c2)C1 (stereo unspecified) | 3.85%
Cc1nc2c(c(NCc3nc4ccccc4s3)n1)CCNCC2 | -37.8%
Cc1ccccc1CN(Cc1ccc(S(C)(=O)=O)cc1)CC(C)C | 16.6%
CC(CN1CCCCCC1)NCc1nncn1C1CCCCC1 (stereo unspecified) | -5.59%
Nc1nc2c(c(NCc3nccs3)n1)CCN(CC1CCCC1)CC2 | 4.36%
COc1ccc(F)c(CN2CCCC3(CCN(C4CCOCC4)C3)C2)c1 (stereo unspecified) | -1.48%

SMILES | cytotoxicity at 10 µM
Cc1nc(N(C)C2CCCCC2)ncc1C(C)NC(=O)c1cccnc1 (stereo unspecified) | -105%
Cn1cnnc1CN1CCC2(CCC(=O)N(Cc3ccccc3)C2)CC1 | 7.8%
Nc1cc(N2CCC(c3cc(Cc4ccccc4)n[nH]3)CC2)ccn1 | 24.6%
Cc1ncsc1CN1C[C@H](NC(=O)C2CCOCC2)[C@@H](C(C)C)C1 | 6.67%
CC(C)c1cc(CN2CCC(N)CC2)no1 | -8.24%
CCc1nc(C)cn1C(=O)Nc1ccc(F)cc1 | 11.1%
c1cnc(-c2nc(CN3CCN(CC4CC4)CC3)cs2)nc1 | -10.1%
COc1cc(CNCc2c(C)nn(CC(C)C)c2N(C)C)ccn1 | -9.3%
Cc1ccc(S(=O)(=O)Nc2ccc(=O)n(C)c2)c(Br)c1 | 0.802%
c1ccc2sc(CN3CCCC3c3noc(C4CC4)n3)nc2c1 (stereo unspecified) | -9.88%
c1ccc2c(N3CCCC3Cn3cccn3)ncnc2c1 (stereo unspecified) | 7.94%
N#Cc1ccc(NCCNc2ccc(C(F)(F)F)cn2)nc1 | 73%
O=C([C@H]1C[C@H]2OCC[C@H]2N(CC2CCOCC2)C1)N1CCCC1 | -0.972%
COc1c(CNC2CCOc3c(Cl)cccc32)c(C)nn1C (stereo unspecified) | 28.9%
CS(=O)(=O)N1Cc2ccnn2CC(C(=O)NCc2cccnc2)C1 (stereo unspecified) | -88.9%
Cc1ncccc1NC(=O)[C@H]1C[C@@H]2CCN(Cc3ccsc3)C[C@H]2O1 | -79.1%
Cc1nc(CN2CCC3(CC2)CCN(C(=O)c2cscn2)C3)cs1 | -71.9%
CCC1=NN2C(=N)C(=Cc3cccn3-c3ccc(Cl)cc3)C(=O)N=C2S1 | 7.92%
